No end group written: not given here.
Biological target: Su(dx) WW4 (Drosophila melanogaster, UniProt Q9Y0H4)
Assay: ITC binding of peptides to Su
Method in brief: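 Cleaved Su(dx) WW4 (GST fusion from E. coli BL21, glutathione-bead purified, PreScission-cleaved, dialysed overnight into ITC buffer) at 15–35 μm in cell; 1–1.5 mm peptide titrated in. Peptide and protein concentrations set by denaturing Trp/Tyr UV absorbance. 50 mm phosphate, 150 mm NaCl, pH 7.4, degassed; 25 °C. Dilution-corrected heats fitted for ΔH and Ka, n fixed at 1.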

Chain of Su(dx) WW4 (Q9Y0H4 515-557): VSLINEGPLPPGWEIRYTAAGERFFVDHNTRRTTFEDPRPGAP

## AKQPPSYEDC [N2]
  Kd: 45 ± 3 µM

## AKQPPSYEDCIK [N1]
  Kd: 45 ± 2 µM

— article PMC4244684 (The Journal of biological chemistry, 2007)
